Results from ChEMBL document CHEMBL1156239, “Synthesis, anticonvulsant and antimicrobial activities of some new 2-acetylnaphthalene derivatives” (Bioorg Med Chem, 2010).
In brackets after ≈: the same amount, converted by molar mass. Activity calls are given as the source filed them. The rule behind the calls is not given here.

Experiments:
Mus musculus [1] = assay: Anticonvulsant activity in CF1 mouse assessed as inhibition of maximal electroshock-induced seizures at 100 mg/kg, ip after 4 hrs; assay type: functional, organism-based; design: dose 100 mg/kg
Outline: (§1)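 Male albino CF#1 mice (18–25.5 g), compound suspended in 0.5% methylcellulose, given ip 0.5 h or 4 h before test. Eyes treated with 0.5% tetracaine HCl in saline; corneal-type MES at 60 Hz, 50 mA for 0.2 s; protection scored as animals protected/tested.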

Mus musculus [2] = assay: Neurotoxicity in CF1 mouse at 30 mg/kg, ip after 0.5 hrs by rotarod test; assay type: toxicity, organism-based; design: dose 30 mg/kg, route intraperitoneal; conditions: in vivo
Outline: (§2)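 Male albino CF#1 mice (18–25.5 g) dosed ip with compound suspended in 0.5% methylcellulose, 0.5 h or 4 h before testing; neurotoxicity assessed by rotarod, scored as number toxic/number tested.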

Mus musculus [3] = assay: Neurotoxicity in CF1 mouse at 30 mg/kg, ip after 4 hrs by rotarod test; assay type: toxicity, organism-based; design: dose 30 mg/kg, route intraperitoneal; conditions: in vivo; outline: as §2
Mus musculus [4] = assay: Anticonvulsant activity in CF1 mouse assessed as inhibition of maximal electroshock-induced seizures at 30 mg/kg, ip after 0.5 hrs; assay type: functional, organism-based; design: dose 30 mg/kg; outline: as §1
Mus musculus [5] = assay: Anticonvulsant activity in CF1 mouse assessed as inhibition of maximal electroshock-induced seizures at 300 mg/kg, ip after 0.5 hrs; assay type: functional, organism-based; design: dose 300 mg/kg; outline: as §1
Mus musculus [6] = assay: Anticonvulsant activity in CF1 mouse assessed as inhibition of maximal electroshock-induced seizures at 300 mg/kg, ip after 4 hrs; assay type: functional, organism-based; design: dose 300 mg/kg; outline: as §1
Mus musculus [7] = assay: Neurotoxicity in CF1 mouse at 300 mg/kg, ip after 0.5 hrs by rotarod test; assay type: toxicity, organism-based; design: dose 300 mg/kg, route intraperitoneal; conditions: in vivo; outline: as §2
Mus musculus [8] = assay: Anticonvulsant activity in CF1 mouse assessed as inhibition of maximal electroshock-induced seizures at 100 mg/kg, ip after 0.5 hrs; assay type: functional, organism-based; design: dose 100 mg/kg; outline: as §1
Mus musculus [9] = assay: Neurotoxicity in CF1 mouse at 300 mg/kg, ip after 4 hrs by rotarod test; assay type: toxicity, organism-based; design: dose 300 mg/kg, route intraperitoneal; conditions: in vivo; outline: as §2
Mus musculus [10] = assay: Anticonvulsant activity in CF1 mouse assessed as inhibition of maximal electroshock-induced seizures at 30 mg/kg, ip after 4 hrs; assay type: functional, organism-based; design: dose 30 mg/kg; outline: as §1
Mus musculus [11] = assay: Neurotoxicity in CF1 mouse at 100 mg/kg, ip after 4 hrs by rotarod test; assay type: toxicity, organism-based; design: dose 100 mg/kg, route intraperitoneal; conditions: in vivo; outline: as §2
Mus musculus [12] = assay: Neurotoxicity in CF1 mouse at 100 mg/kg, ip after 0.5 hrs by rotarod test; assay type: toxicity, organism-based; design: dose 100 mg/kg, route intraperitoneal; conditions: in vivo; outline: as §2
Staphylococcus aureus = assay: Antibacterial activity against Staphylococcus aureus ATCC 25923 after 24 hrs by broth microdilution method; assay type: functional; conditions: ATCC 25923, 24 h
Outline: (§3)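 Broth microdilution in Mueller Hinton broth; compound stocks in DMSO, diluted into test medium. Plates incubated at 35 °C and read visually after 24 h. MIC taken as lowest concentration preventing visible growth. Ampicillin reference.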

Mus musculus [13] = assay: Anticonvulsant activity in CF1 mouse assessed as inhibition of maximal electroshock-induced […] seizures at 300 mg/kg, ip after 0.5 hrs; assay type: functional, organism-based; design: dose 300 mg/kg; outline: as §1
Candida parapsilosis = assay: Antifungal activity against Candida parapsilosis ATCC 22019 after 48 hrs by broth microdilution method; assay type: functional; conditions: Lodderomyces parapsilosis, ATCC 22019, 48 h
Escherichia coli = assay: Antibacterial activity against Escherichia coli ATCC 25922 after 24 hrs by broth microdilution method; assay type: functional; conditions: ATCC 25922, 24 h; outline: as §3
Pichia kudriavzevii = assay: Antifungal activity against Candida krusei ATCC 6258 after 48 hrs by broth microdilution method; assay type: functional; conditions: ATCC 6258, 48 h
Mus musculus [14] = assay: Neurotoxicity in CF1 mouse assessed as ability to grasp rotarod at 300 mg/kg, ip after 0.5 hrs by rotarod test; assay type: toxicity, organism-based; design: dose 300 mg/kg, route intraperitoneal; conditions: in vivo; outline: as §2
Pseudomonas aeruginosa = assay: Antibacterial activity against Pseudomonas aeruginosa ATCC 27853 after 24 hrs by broth microdilution method; assay type: functional; conditions: ATCC 27853, 24 h; outline: as §3
Enterococcus faecalis = assay: Antibacterial activity against Enterococcus faecalis ATCC 29212 after 24 hrs by broth microdilution method; assay type: functional; conditions: ATCC 29212, 24 h; outline: as §3
Mus musculus [15] = assay: Neurotoxicity in CF1 mouse assessed as mortality at 300 mg/kg, ip after 4 hrs by rotarod test; assay type: toxicity, organism-based; design: dose 300 mg/kg, route intraperitoneal; conditions: in vivo
Outline: (§4)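 Male albino CF#1 mice (18–25.5 g), free access to food and water except during testing, under NINDS Anticonvulsant Screening Program procedures. Compounds were suspended in 0.5% methylcellulose and given ip. Neurotoxicity was scored by rotarod 0.5 h and 4 h after dosing, at screening doses of 30, 100 or 300 mg/kg. Results are reported as affected/tested animals.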

Mus musculus [16] = assay: Neurotoxicity in CF1 mouse assessed as ability to grasp rotarod at 300 mg/kg, ip after 4 hrs by rotarod test; assay type: toxicity, organism-based; design: dose 300 mg/kg, route intraperitoneal; conditions: in vivo; outline: as §4
Mus musculus [17] = assay: Neurotoxicity in CF1 mouse assessed as hyperactivity at 300 mg/kg, ip after 0.5 hrs by rotarod test; assay type: toxicity, organism-based; design: dose 300 mg/kg, route intraperitoneal; conditions: in vivo

Row | SMILES | inhibition (Mus musculus [1]) | Activity (Mus musculus [2]) | Activity (Mus musculus [3]) | inhibition (Mus musculus [4]) | inhibition (Mus musculus [5]) | inhibition (Mus musculus [6]) | Activity (Mus musculus [7]) | inhibition (Mus musculus [8]) | Activity (Mus musculus [9]) | inhibition (Mus musculus [10]) | Activity (Mus musculus [11]) | Activity (Mus musculus [12]) | MIC (Staphylococcus aureus) [µg/mL] | MIC (Candida parapsilosis) [µg/mL] | MIC (Escherichia coli) [µg/mL] | MIC (Pichia kudriavzevii) [µg/mL] | MIC (Pseudomonas aeruginosa) [µg/mL] | MIC (Enterococcus faecalis) [µg/mL] | other results
1 | CCCCC(=O)OC(C)c1ccc2ccccc2c1 (stereo unspecified) | inactive | Non-toxic | Non-toxic | inactive | inactive | inactive | Non-toxic | inactive | Non-toxic | inactive | Non-toxic | Non-toxic | – | – | – | – | – | – | –
2 | CCCC(=O)OC(Cn1ccnc1)c1ccc2ccccc2c1 (stereo unspecified) | inactive | Non-toxic | Non-toxic | inactive | – | Active | – | Active | Non-toxic | inactive | Non-toxic | – | 8 (≈ 25.9 µM) | 64 (≈ 208 µM) | > 1020 | 256 (≈ 830 µM) | > 1020 | 128 (≈ 415 µM) | inhibition (Mus musculus [13]): Active; Activity (Mus musculus [14]): Toxic
3 | O=C(OC(Cn1ccnc1)c1ccc2ccccc2c1)c1ccc(Cl)cc1 (stereo unspecified) | inactive | Non-toxic | Non-toxic | inactive | Active | inactive | – | inactive | Non-toxic | inactive | Non-toxic | Non-toxic | 32 (≈ 84.9 µM) | 512 (≈ 1360 µM) | 1020 (≈ 2720 µM) | 512 (≈ 1360 µM) | 1020 (≈ 2720 µM) | 128 (≈ 340 µM) | –
4 | Oc1c(C(O)Cn2ccnc2)ccc2ccccc12 (stereo unspecified) | inactive | Non-toxic | Non-toxic | inactive | inactive | inactive | – | inactive | Non-toxic | inactive | Non-toxic | Non-toxic | 512 (≈ 2010 µM) | 512 (≈ 2010 µM) | > 1020 | 512 (≈ 2010 µM) | > 1020 | 256 (≈ 1010 µM) | –
5 | CC(OC(=O)CCCNC(=O)OC(C)(C)C)c1ccc2ccccc2c1 (stereo unspecified) | inactive | Non-toxic | Non-toxic | inactive | inactive | inactive | Non-toxic | inactive | Non-toxic | inactive | Non-toxic | – | – | – | – | – | – | – | –
6 | O=C(Cn1ccnc1)c1ccc2ccccc2c1O | inactive | Non-toxic | Non-toxic | inactive | Active | Active | – | inactive | Non-toxic | inactive | Non-toxic | Non-toxic | 64 (≈ 254 µM) | 32 (≈ 127 µM) | 1020 (≈ 4060 µM) | 64 (≈ 254 µM) | > 1020 | 64 (≈ 254 µM) | –
7 | CCCCC(=O)OC(Cn1ccnc1)c1ccc2ccccc2c1 (stereo unspecified) | – | Non-toxic | Non-toxic | Active | Active | – | – | Active | Toxic | inactive | Non-toxic | Non-toxic | 8 (≈ 24.8 µM) | 128 (≈ 397 µM) | > 1020 | 128 (≈ 397 µM) | > 1020 | 32 (≈ 99.3 µM) | Activity (Mus musculus [15]): Toxic; Activity (Mus musculus [16]): Toxic; Activity (Mus musculus [17]): Toxic
8 | C/C(=N\CCCC(=O)O)c1ccc2ccccc2c1O | inactive | Non-toxic | Non-toxic | inactive | inactive | inactive | Toxic | inactive | Non-toxic | inactive | Non-toxic | Non-toxic | – | – | – | – | – | – | –
9 | CC(C)CC(=O)OC(C)c1ccc2ccccc2c1 (stereo unspecified) | inactive | Non-toxic | Non-toxic | inactive | inactive | inactive | Non-toxic | inactive | Non-toxic | inactive | Non-toxic | Non-toxic | – | – | – | – | – | – | –
10 | CC1(C)S[C@@H]2[C@H](NC(=O)[C@H](N)c3ccccc3)C(=O)N2[C@H]1C(=O)O [AMPICILLIN] | – | – | – | – | – | – | – | – | – | – | – | – | 1 (≈ 2.86 µM) | – | 8 (≈ 22.9 µM) | – | – | 2 (≈ 5.72 µM) | –
11 | OC(Cn1cncn1)(Cn1cncn1)c1ccc(F)cc1F [FLUCONAZOLE] | – | – | – | – | – | – | – | – | – | – | – | – | – | 8 (≈ 26.1 µM) | – | 64 (≈ 209 µM) | – | – | –
12 | CCCC(CCC)C(=O)OC(C)c1ccc2ccccc2c1 (stereo unspecified) | inactive | Non-toxic | Non-toxic | inactive | inactive | inactive | Non-toxic | inactive | Non-toxic | inactive | Non-toxic | Non-toxic | – | – | – | – | – | – | –
13 | CC(C)(C)OC(=O)NCCCC(=O)OC(Cn1ccnc1)c1ccc2ccccc2c1 (stereo unspecified) | inactive | Non-toxic | Non-toxic | inactive | Active | Active | – | Active | Non-toxic | inactive | Non-toxic | – | 16 (≈ 37.8 µM) | > 1020 | > 1020 | > 1020 | > 1020 | 128 (≈ 302 µM) | –
